Laboratory results reported in ChEMBL document CHEMBL1687776, “Origin and molecular evolution of the determinant of methicillin resistance in staphylococci” (2010).
Values after ≈ are worked out from the molar mass of the structure shown.

test system: Staphylococcus vitulinus; experiment: Antibacterial activity against mecA-negative Staphylococcus vitulinus SVMN03 by agar dilution method; type: functional; conditions: Mammaliicoccus vitulinus
How it was run: (§1)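 MIC by agar dilution on Mueller-Hinton agar following CLSI guidelines. Resistance was assigned using CLSI breakpoints. Agents tested were oxacillin, ampicillin, ceftizoxime, ceftriaxone and cefoxitin. Strains were from animal or food sources and identified by hsp60 and/or sodA sequencing. mecA absence was assessed by PCR with degenerate primers for mecA and its homologues.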

| SMILES | MIC [µg/mL] |
| --- | --- |
| Cc1onc(-c2ccccc2)c1C(=O)N[C@@H]1C(=O)N2[C@@H]1SC(C)(C)[C@@H]2C(=O)O [OXACILLIN] | 0.5 (≈ 1.25 µM) |

test system: Staphylococcus vitulinus; experiment: Antibacterial activity against methicillin-resistant mecA-positive Staphylococcus vitulinus SVMP04 by agar dilution method; type: functional; conditions: Mammaliicoccus vitulinus
How it was run: (§2)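 MIC by agar dilution on Mueller-Hinton agar per CLSI guidance; resistance judged against CLSI breakpoints. Strains were animal or food isolates (type strains for S. sciuri subspecies), typed by hsp60 and/or sodA sequencing; mecA homologue carriage checked by PCR with degenerate primers. Agents tested: oxacillin, ampicillin, ceftizoxime, ceftriaxone, cefoxitin.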

| SMILES | MIC [µg/mL] |
| --- | --- |
| Cc1onc(-c2ccccc2)c1C(=O)N[C@@H]1C(=O)N2[C@@H]1SC(C)(C)[C@@H]2C(=O)O [OXACILLIN] | 0.5 (≈ 1.25 µM) |

test system: Staphylococcus vitulinus; experiment: Antibacterial activity against mecA-negative Staphylococcus vitulinus SVMN01 (ATCC 51145T) by agar dilution method; type: functional; conditions: Mammaliicoccus vitulinus; how it was run: as §1

| SMILES | MIC [µg/mL] |
| --- | --- |
| Cc1onc(-c2ccccc2)c1C(=O)N[C@@H]1C(=O)N2[C@@H]1SC(C)(C)[C@@H]2C(=O)O [OXACILLIN] | 0.5 (≈ 1.25 µM) |

test system: Mammaliicoccus lentus; experiment: Antibacterial activity against mecA-negative Staphylococcus lentus ATCC 29070T by agar dilution method; type: functional; conditions: not given; how it was run: as §1

| SMILES | MIC [µg/mL] |
| --- | --- |
| Cc1onc(-c2ccccc2)c1C(=O)N[C@@H]1C(=O)N2[C@@H]1SC(C)(C)[C@@H]2C(=O)O [OXACILLIN] | 0.5 (≈ 1.25 µM) |

test system: Staphylococcus vitulinus; experiment: Antibacterial activity against mecA-negative Staphylococcus vitulinus SVMN10 by agar dilution method; type: functional; conditions: Mammaliicoccus vitulinus; how it was run: as §1

| SMILES | MIC [µg/mL] |
| --- | --- |
| Cc1onc(-c2ccccc2)c1C(=O)N[C@@H]1C(=O)N2[C@@H]1SC(C)(C)[C@@H]2C(=O)O [OXACILLIN] | 0.5 (≈ 1.25 µM) |

test system: Staphylococcus fleurettii; experiment: Antibacterial activity against methicillin-resistant mecA-positive Staphylococcus fleurettii SFMP03 by agar dilution method; type: functional; conditions: Mammaliicoccus fleurettii; how it was run: as §2

| SMILES | MIC [µg/mL] |
| --- | --- |
| Cc1onc(-c2ccccc2)c1C(=O)N[C@@H]1C(=O)N2[C@@H]1SC(C)(C)[C@@H]2C(=O)O [OXACILLIN] | 128 (≈ 319 µM) |

test system: Staphylococcus fleurettii; experiment: Antibacterial activity against mecA-negative Staphylococcus fleurettii SFMN02 by agar dilution method; type: functional; conditions: Mammaliicoccus fleurettii; how it was run: as §1

| SMILES | MIC [µg/mL] |
| --- | --- |
| Cc1onc(-c2ccccc2)c1C(=O)N[C@@H]1C(=O)N2[C@@H]1SC(C)(C)[C@@H]2C(=O)O [OXACILLIN] | 0.5 (≈ 1.25 µM) |

test system: Staphylococcus vitulinus; experiment: Antibacterial activity against methicillin-resistant mecA-positive Staphylococcus vitulinus SVMP05 by agar dilution method; type: functional; conditions: Mammaliicoccus vitulinus; how it was run: as §2

| SMILES | MIC [µg/mL] |
| --- | --- |
| Cc1onc(-c2ccccc2)c1C(=O)N[C@@H]1C(=O)N2[C@@H]1SC(C)(C)[C@@H]2C(=O)O [OXACILLIN] | 0.5 (≈ 1.25 µM) |

test system: Staphylococcus vitulinus; experiment: Antibacterial activity against mecA-negative Staphylococcus vitulinus SVMN02 by agar dilution method; type: functional; conditions: Mammaliicoccus vitulinus; how it was run: as §2

| SMILES | MIC [µg/mL] |
| --- | --- |
| Cc1onc(-c2ccccc2)c1C(=O)N[C@@H]1C(=O)N2[C@@H]1SC(C)(C)[C@@H]2C(=O)O [OXACILLIN] | 0.5 (≈ 1.25 µM) |

test system: Staphylococcus vitulinus; experiment: Antibacterial activity against mecA-negative Staphylococcus vitulinus SVMN13 by agar dilution method; type: functional; conditions: Mammaliicoccus vitulinus; how it was run: as §1

| SMILES | MIC [µg/mL] |
| --- | --- |
| Cc1onc(-c2ccccc2)c1C(=O)N[C@@H]1C(=O)N2[C@@H]1SC(C)(C)[C@@H]2C(=O)O [OXACILLIN] | 0.5 (≈ 1.25 µM) |

test system: Staphylococcus vitulinus; experiment: Antibacterial activity against methicillin-resistant mecA-positive Staphylococcus vitulinus SVMP03 by agar dilution method; type: functional; conditions: Mammaliicoccus vitulinus; how it was run: as §2

| SMILES | MIC [µg/mL] |
| --- | --- |
| Cc1onc(-c2ccccc2)c1C(=O)N[C@@H]1C(=O)N2[C@@H]1SC(C)(C)[C@@H]2C(=O)O [OXACILLIN] | 0.5 (≈ 1.25 µM) |

test system: Staphylococcus vitulinus; experiment: Antibacterial activity against mecA-negative Staphylococcus vitulinus SVMN07 by agar dilution method; type: functional; conditions: Mammaliicoccus vitulinus; how it was run: as §2

| SMILES | MIC [µg/mL] |
| --- | --- |
| Cc1onc(-c2ccccc2)c1C(=O)N[C@@H]1C(=O)N2[C@@H]1SC(C)(C)[C@@H]2C(=O)O [OXACILLIN] | 0.5 (≈ 1.25 µM) |

test system: Staphylococcus vitulinus; experiment: Antibacterial activity against mecA-negative Staphylococcus vitulinus SVMN05 by agar dilution method; type: functional; conditions: Mammaliicoccus vitulinus; how it was run: as §2

| SMILES | MIC [µg/mL] |
| --- | --- |
| Cc1onc(-c2ccccc2)c1C(=O)N[C@@H]1C(=O)N2[C@@H]1SC(C)(C)[C@@H]2C(=O)O [OXACILLIN] | 0.25 (≈ 0.623 µM) |

test system: Staphylococcus vitulinus; experiment: Antibacterial activity against mecA-negative Staphylococcus vitulinus SVMN14 by agar dilution method; type: functional; conditions: Mammaliicoccus vitulinus; how it was run: as §2

| SMILES | MIC [µg/mL] |
| --- | --- |
| Cc1onc(-c2ccccc2)c1C(=O)N[C@@H]1C(=O)N2[C@@H]1SC(C)(C)[C@@H]2C(=O)O [OXACILLIN] | 0.5 (≈ 1.25 µM) |

test system: Staphylococcus fleurettii; experiment: Antibacterial activity against methicillin-resistant mecA-positive Staphylococcus fleurettii SFMP04 by agar dilution method; type: functional; conditions: Mammaliicoccus fleurettii; how it was run: as §2

| SMILES | MIC [µg/mL] |
| --- | --- |
| Cc1onc(-c2ccccc2)c1C(=O)N[C@@H]1C(=O)N2[C@@H]1SC(C)(C)[C@@H]2C(=O)O [OXACILLIN] | 128 (≈ 319 µM) |

test system: Staphylococcus vitulinus; experiment: Antibacterial activity against methicillin-resistant mecA-positive Staphylococcus vitulinus SVMP01 by agar dilution method; type: functional; conditions: Mammaliicoccus vitulinus; how it was run: as §2

| SMILES | MIC [µg/mL] |
| --- | --- |
| Cc1onc(-c2ccccc2)c1C(=O)N[C@@H]1C(=O)N2[C@@H]1SC(C)(C)[C@@H]2C(=O)O [OXACILLIN] | 0.5 (≈ 1.25 µM) |

test system: not listed separately; experiment: Antibacterial activity against mecA-positive Staphylococcus sciuri subsp. carnaticus ATCC 700058T by agar dilution method; conditions: Mammaliicoccus sciuri

| SMILES | MIC [µg/mL] |
| --- | --- |
| Cc1onc(-c2ccccc2)c1C(=O)N[C@@H]1C(=O)N2[C@@H]1SC(C)(C)[C@@H]2C(=O)O [OXACILLIN] | 1 (≈ 2.49 µM) |
